From ChEMBL document CHEMBL1212858, “New bioactive halenaquinone derivatives from South Pacific marine sponges of the genus Xestospongia” (Bioorg Med Chem, 2010)
Counter-ions that a name gives are not always drawn.

Columns and labels:
[1] = test system: Vero; test: Cytotoxicity against african green monkey Vero cells assessed as inhibition of [3H]hypoxanthine incorporation after 48 hrs; format: cell-based; conditions: Chlorocebus sabaeus
How it was run: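 VERO cells (10^5 cells/well) exposed 48 h to serial dilutions in culture medium of a 10 mg/mL DMSO mother solution; growth inhibition by 3H-hypoxanthine incorporation (9.25 kBq/well). Highest concentration tested 20 µg/mL. IC50 read graphically from inhibition-versus-concentration plots; triplicates on three independent occasions, mean ± SEM (n = 3). Doxorubicin positive control.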

[2] = test system: Plasmodium falciparum; test: Antiplasmodial activity against chloroquine-resistant Plasmodium falciparum FcB1 after 48 hrs; format: functional, organism-based; conditions: FcB1/Columbia
How it was run: (§1)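 Ring-stage P. falciparum cultures synchronised by magnetic purification plus D-sorbitol lysis. Compounds from a 10 mg/mL DMSO mother solution were serially diluted in culture medium and incubated 48 h with parasitised erythrocytes (2% haematocrit, 1% parasitaemia). Growth was followed by 3H-hypoxanthine incorporation (9.25 kBq/well). IC50 was read graphically from inhibition–concentration plots. Triplicates, three independent experiments; chloroquine as positive control.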

[3] = target: T1, Phospholipase A2 (Apis mellifera, UniProt P00630); test: Inhibition of bee venom phospholipase A2 after 5 mins by spectrophotometric analysis
T1 sequence (P00630 whole entry): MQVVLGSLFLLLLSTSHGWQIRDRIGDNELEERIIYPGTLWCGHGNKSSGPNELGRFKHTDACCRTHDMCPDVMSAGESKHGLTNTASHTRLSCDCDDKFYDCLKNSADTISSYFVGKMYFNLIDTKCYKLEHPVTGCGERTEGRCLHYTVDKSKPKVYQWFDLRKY
How it was run: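 Colorimetric assay with Apis mellifera venom PLA2, added as 2 µL of a 1 mg/mL […]. Test material in DMSO was preincubated with the enzyme for 1 h at 25 °C. Substrate solution was then added: L-α-phosphatidylcholine 3.5 mM, phenol red 0.055 mM, NaCl 100 mM, CaCl2 10 mM, Triton 7 mM, pH 7.6. Absorbance at 550 nm was read at 0 and 5 min, in duplicate. Manoalide as positive control.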

[4] = target: Protein farnesyltransferase (Homo sapiens, UniProt P49354+P49356); test: Inhibition of human FTase after 15 mins by fluorimetric analysis; format: protein-complex assay
How it was run: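 Partially purified human FTase (1.5 mg/mL, 5 µL per 1 mL peptide solution) with dansyl-GCVLS peptide in Tris/HCl pH 7.5 buffer with DTT, MgCl2, ZnCl2 and 0.18% octyl-D-glucopyranoside in place of CHAPS. Inhibitors added from DMSO; started with farnesyl pyrophosphate (10 µM stock). Fluorescence (ex 340/em 486 nm) read 15 min at 30 °C; duplicates, run twice.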

[5] = Inhibition of Saccharomyces cerevisiae FTase after 15 mins by fluorimetric analysis
How it was run: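 Partially purified recombinant yeast FTase (2.2 mg/mL, 0.1 mL per 7.0 mL peptide solution) with dansyl-GCVLS peptide in 53 mM Tris/HCl pH 7.5, 5.8 mM DTT, 6 mM MgCl2, 12 µM ZnCl2, 0.09% CHAPS. Inhibitors added from DMSO; started with farnesyl pyrophosphate (10 µM stock). Fluorescence (ex 340/em 486 nm) followed 15 min at 30 °C; duplicates, run twice.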

[6] = test system: Plasmodium falciparum; test: Antiplasmodial activity against chloroquine-sensitive Plasmodium falciparum 3D7 after 48 hrs; format: functional, organism-based; conditions: 3D7, 48 h; how it was run: as §1
[7] = Selectivity ratio of IC50 for african green monkey (Cercopithecus aethiops) Vero cells to IC50 for chloroquine-resistant Plasmodium falciparum FcB1; format: ADME, cell-based; conditions: read-out: Ratio IC50
How it was run: (§2)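 Compounds were serially diluted from a 10 mg/mL DMSO stock into medium and added to VERO cells (10^5 cells/well) or to synchronised ring-stage P. falciparum (2% haematocrit, 1% parasitaemia). Read-out was 3H-hypoxanthine incorporation, with IC50 read graphically. Triplicates, three independent times; doxorubicin and chloroquine as controls.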

[8] = Selectivity ratio of IC50 for african green monkey (Cercopithecus aethiops) Vero cells to IC50 for chloroquine-sensitive Plasmodium falciparum 3D7; format: ADME, cell-based; conditions: read-out: Ratio IC50; how it was run: as §2

| SMILES | IC50 [1] | IC50 [2] | IC50 [3] | IC50 [4] | IC50 [5] | IC50 [6] | selectivity ratio [7] | selectivity ratio [8] |
| --- | --- | --- | --- | --- | --- | --- | --- | --- |
| C[C@@]12CCC(=O)c3coc(c31)C(=O)c1cc3c(O)ccc(OS(=O)(=O)O)c3cc12 [HALENAQUINOL SULFATE SODIUM] | > 48 µM | > 24 µM | 1000 µM | 21.5 µM | 16.1 µM | > 24 µM | – | – |
| CC1=CCCC2(C)C1=C(O)C(=O)c1cc3c(cc12)C(=O)C=CC3=O (stereo unspecified) [ORHALQUINONE] | > 62 µM | 9.22 µM | 1570 µM | 0.41 µM | 0.4 µM | 10.9 µM | 5 | 5 |
| C[C@@]12CC[C@H](O)[C@@H]3COC(=C31)C(=O)c1cc3c(cc12)C(=O)CC[C@@H]3O [TETRAHYDROHALENAQUINONE A] | > 58 µM | > 29 µM | 600 µM | > 30 µM | > 30 µM | > 29 µM | – | – |
| C[C@@]12CC[C@H](O)[C@@H]3COC(=C31)C(=O)c1cc3c(cc12)C(O)CCC3=O (stereo partly specified) [XESTOSAPROL A] | > 58 µM | > 29 µM | 1000 µM | > 30 µM | > 30 µM | > 29 µM | – | – |
| C[C@@]12CCC(=O)c3coc(c31)C(=O)c1cc3c(cc12)C(=O)C=CC3=O [HELENAQUINONE] | > 60 µM | > 30 µM | 3.7 µM | 0.93 µM | 1.57 µM | > 30 µM | – | – |
| C[C@@]12CCC(=O)c3coc(c31)C(=O)c1cc3c(cc12)C(=O)C1=C(C3=O)S(=O)(=O)CCN1 [3-KETOADOCIAQUINONE A] | > 45 µM | 1.08 µM | 140 µM | 4.19 µM | 1.48 µM | 1.67 µM | 5 | 5 |
| CO[C@]12OC(O)C3=C1[C@@](C)(CCC3=O)c1cc3c(OS(=O)(=O)O)ccc(O)c3cc1C2=O (stereo partly specified) [XESTOSAPROL C METHYLACETAL] | > 42 µM | > 21 µM | 570 µM | 4.34 µM | 6.71 µM | > 21 µM | – | – |
| COc1cccc2c1C(=O)c1c(O)c3c(c(O)c1C2=O)C[C@@](O)(C(=O)CO)C[C@@H]3O[C@H]1C[C@H](N)[C@H](O)[C@H](C)O1 [DOXORUBICIN] | 5.12 µM | – | – | – | – | – | – | – |
| C[C@@]12CCC(=O)c3coc(c31)C(=O)c1cc3c(cc12)C(=O)C1=C(NCCS1(=O)=O)C3=O [3-KETOADOCIAQUINONE B] | > 45 µM | 3.89 µM | 105 µM | 9.27 µM | 3.75 µM | 4.12 µM | 5 | 5 |
| CC1=C(CC/C(C)=C/CCC2=CC[C@H](C3=CC(=O)O[C@H]3O)O[C@H]2O)C(C)(C)CCC1 [MANOALIDE] | – | – | 0.5 µM | – | – | – | – | – |
